CSN inh: CSN deneddylation inhibition. Q92905. Purified CSN, SCF-Nedd8-OG deneddylation, fluorescence polarization. inhibition, % at 12.5 µM. 360,000 tested, 0.38% active. AID 651999;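 active = pattern-corrected inhibition above about 35%, with an unprinted fluorescence ratio check between 0.5 and 1.5, limit read from the data, passing the limit was not always enough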;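 note: 0% = enzyme with substrate and 100% = substrate without enzyme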
Target sequence (Q92905 whole entry, looked up, one chain of several): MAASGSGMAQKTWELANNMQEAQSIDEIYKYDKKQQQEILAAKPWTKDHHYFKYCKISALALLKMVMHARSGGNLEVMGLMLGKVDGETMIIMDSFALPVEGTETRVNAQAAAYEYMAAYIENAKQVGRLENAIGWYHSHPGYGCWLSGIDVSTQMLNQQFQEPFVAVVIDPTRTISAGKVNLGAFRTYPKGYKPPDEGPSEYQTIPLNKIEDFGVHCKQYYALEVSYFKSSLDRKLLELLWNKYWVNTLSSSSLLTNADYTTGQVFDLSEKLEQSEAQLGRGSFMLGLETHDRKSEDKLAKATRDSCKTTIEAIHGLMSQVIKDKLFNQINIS
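test system = HEK293T-derived human Csn5 enzyme | amount = 0.24 nM Csn5 enzyme, final concentration | medium = Tris/NaCl/DTT buffer, pH 7.5 | schedule = 90 min reaction at room temperature | signal = FP | evaluation = inhibition of Csn5 cleavage, % | compound dosing = single dose of 12.5 µM compound with 0.25% DMSO | probe or stimulus = 10 nM SCFSkp2-Nedd8OG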
Rpn11 block: blocks the human proteasome subunit Rpn11; 360,000 tested, 0.59% active; human 26S proteasome, Ub4-pepOG fluorescence polarization; 20S core pre-blocked with epoxomicin; O00487; inhibition, % at 20 µM;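 active = inhibition at 20 µM, scaled to each plate's controls, above about 33%, limit read from the data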
NadD block: blocks S. aureus nicotinate mononucleotide adenylyltransferase; 360,000 tested, 0.78% active; inhibition, % at 20 µM; purified NadD enzyme, colorimetric absorbance read-out; in the data active = inhibition above about 26%
PP1 inh: blocks human PP1-alpha phosphatase, a PP5 counter-screen. AID 2235. inhibition, % at 6.7 µM. purified PP1alpha, OMFP fluorescence. P62136. 320,000 tested, 0.9% active;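 active = inhibition above the mean inhibition of all tested compounds plus 3 SD, computed separately for each screening campaign, cut at about 15% in these data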
HNF4A DNA FP: change in binding of human HNF4 alpha to DNA. P41235. HNF4a-FITC DNA binding, fluorescence polarization, 1 h. activity change, % at 10 µM. 360,000 tested, 0.3% active; in the data active = activity change above about 30%, passing the limit was not always enough
TPT1 inh: blocks Candida albicans tRNA 2'-phosphotransferase; recombinant caTPT1, FP RNA substrate dephosphorylation; inhibition, % at 5 µM; 300,000 tested, 0.81% active; AID 1962;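 active = inhibition above the mean of all tested compounds plus 3 SD, set per screening campaign, cut at about 24% in these data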;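 note: plate controls were DMSO alone for no effect and ferristatin control at 100 nM for full effect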
* marks the source's active call; other numbers are inactive results. Compounds with a hit are over-represented: about 2.7% of the library has one in this group of screens.

Results for Cc1ccc(S(=O)(=O)/N=C2/C=C(Sc3ncn[nH]3)C(=O)c3ccccc32)c(C)c1 ?
PP1 inh: 3; TPT1 inh: 2

How did CC(=O)NC(c1ccccc1)c1nc(-c2cccc(F)c2)cs1 (centres undefined) do in these assays?
CSN inh: -2; Rpn11 block: -7; NadD block: -2; HNF4A DNA FP: -3

Results for COCCNC(=O)C1CCCN(C(=O)c2cc(-c3cccs3)oc2C)CC1 (centres undefined) ?
CSN inh: 0; Rpn11 block: 2; NadD block: -1; HNF4A DNA FP: 1

Results for Cc1c(N2C(=O)CSC2c2ccccc2)c(=O)n(-c2ccccc2)n1C (centres undefined) ?
CSN inh: -2; Rpn11 block: -3; NadD block: 1; PP1 inh: 0; HNF4A DNA FP: 2; TPT1 inh: -1

Results for CC(C)n1cnnc1SCC(=O)Nc1cccnc1Cl ?
CSN inh: -4; Rpn11 block: -4; NadD block: -7; HNF4A DNA FP: -3

How did Cc1noc(C)c1NC(=O)Nc1ccc2c(c1)C(=O)N([C@H](C)CO)C[C@H](C)[C@@H](CN(C)S(=O)(=O)c1cccs1)O2 do in these assays?
CSN inh: -2; Rpn11 block: 2; NadD block: 3; HNF4A DNA FP: 2

Results for CCOC(=O)C1=C(O)/C(=C\c2ccc(CNC(=O)C(=O)Nc3ccccc3)o2)N=C1C ?
CSN inh: 41*; Rpn11 block: 19; NadD block: 27; PP1 inh: 9; HNF4A DNA FP: 1; TPT1 inh: 5

Results for COc1cc(OC)c(C(=O)Nc2ccc(C(=O)c3ccccc3)cc2)cc1OC ?
CSN inh: -5; Rpn11 block: 3; NadD block: -10; PP1 inh: 2; HNF4A DNA FP: -1; TPT1 inh: -1

How did CCOC(=O)c1oc2ccccc2c1COC(=O)CNC(=O)c1ccc(C)cc1 do in these assays?
CSN inh: 2; Rpn11 block: 2; NadD block: -7; PP1 inh: -3; HNF4A DNA FP: -4; TPT1 inh: -5

What do the screens show for `CC1CCc2c(sc3ncnc(SCC(=O)Nc4ccc(C(=O)O)cc4)c23)C1` (centres undefined)?
CSN inh: 2; Rpn11 block: 3; NadD block: 11; PP1 inh: -2; HNF4A DNA FP: 0; TPT1 inh: -4

Results for Cc1noc(/C=C/c2ccccc2F)c1S(=O)(=O)N1CCC(C(=O)N2CCN(C)CC2)CC1 ?
CSN inh: -1; Rpn11 block: -1; NadD block: 2; PP1 inh: -8; HNF4A DNA FP: 3; TPT1 inh: -1

How did COc1cccc(C(=O)/C=C/Nc2ccc(S(=O)(=O)Nc3onc(C)c3C)cc2)c1 do in these assays?
CSN inh: -9; Rpn11 block: 20; NadD block: -2; PP1 inh: -2; HNF4A DNA FP: 85*; TPT1 inh: -3

How did Cc1ccccc1Cn1c(=N)n(CC(=O)c2ccc([N+](=O)[O-])cc2)c2ccccc21 do in these assays?
CSN inh: 5; NadD block: 21; PP1 inh: 4; HNF4A DNA FP: 43*; TPT1 inh: -2

How did CCN=C1S/C(=C\c2ccc(N3CCOCC3)cc2C)C(=O)N1CC do in these assays?
CSN inh: -8; Rpn11 block: 25; NadD block: -2; PP1 inh: -1; HNF4A DNA FP: 7; TPT1 inh: 0

Results for O=C(OCCNc1ccc(C(F)(F)F)cc1[N+](=O)[O-])c1cc2ccccc2oc1=O ?
CSN inh: 95*; NadD block: -2; PP1 inh: -4; HNF4A DNA FP: 177; TPT1 inh: -1

What do the screens show for `CCS(=O)(=O)N1N=C(c2cccc(NS(C)(=O)=O)c2)CC1c1ccc(C)cc1` (centres undefined)?
CSN inh: 73*; NadD block: 15; PP1 inh: 2; HNF4A DNA FP: 159; TPT1 inh: 13

How did Cc1cc(NC(=O)c2cc(-c3ccccc3C)nc3ccccc23)no1 do in these assays?
CSN inh: 1; Rpn11 block: 11; NadD block: 4; PP1 inh: 5; HNF4A DNA FP: 4; TPT1 inh: -5

What do the screens show for `CCOC(=O)C1Nc2ccc(C(=O)O)cc2C2C=CCC12` (centres undefined)?
CSN inh: 6; Rpn11 block: -40; NadD block: 5; PP1 inh: 34*; HNF4A DNA FP: -62; TPT1 inh: -6

Results for Cc1ccc(S(=O)(=O)N2CCN(C(C)C(=O)NCC(C)c3ccccc3)CC2)cc1 (centres undefined) ?
CSN inh: -3; Rpn11 block: -3; NadD block: 3; HNF4A DNA FP: 4

Results for C#CCOCCOCCOCCNc1nc(N2CCOCC2)nc(N2CCN(C(=O)CCCCCCCCCCNC(=O)[C@@H]([C@H](C)CC)n3cc(CCCCCN)nn3)CC2)n1 ?
CSN inh: -4; Rpn11 block: -6; NadD block: 3; PP1 inh: 11; HNF4A DNA FP: 1; TPT1 inh: -1

What do the screens show for `CC(Sc1ncc(C#N)c(N)n1)C(=O)Nc1ccccc1` (centres undefined)?
CSN inh: 54*; Rpn11 block: 8; NadD block: 3; PP1 inh: -2; HNF4A DNA FP: 0; TPT1 inh: 2

How did O=C(O)c1ccc(-n2c(-c3cc(-c4ccco4)[nH]n3)n[nH]c2=S)cc1 do in these assays?
CSN inh: 42*; Rpn11 block: -15; NadD block: -3; PP1 inh: -1; HNF4A DNA FP: -18; TPT1 inh: 5

What do the screens show for `Fc1ccc(C2Nc3cccc4cccc(c34)N2)cc1`?
CSN inh: -9; Rpn11 block: -1; NadD block: 22; PP1 inh: -1; HNF4A DNA FP: -6; TPT1 inh: -3

What do the screens show for `CCOc1cc(/C=C2\C(=O)N(c3cccc(C(=O)O)c3)N=C2C(F)(F)F)ccc1OCC(=O)Nc1ccccc1OC`?
PP1 inh: 17*; TPT1 inh: 0

What do the screens show for `COc1ccc(C2=NOC(C)(c3nnc(-c4ccc(Cl)cc4)o3)C2)cc1` (centres undefined)?
CSN inh: -7; Rpn11 block: -4; NadD block: -5; PP1 inh: 1; HNF4A DNA FP: 3; TPT1 inh: 0
